Consider 16 compounds from ChEMBL document CHEMBL4138116, “New bicyclic brominated furanones as potent autoinducer-2 quorum-sensing inhibitors against bacterial biofilm formation” (Eur J Med Chem, 2017).

Calls of active or inactive are those of the source. The rule behind the calls is not given here.

Data set [1] concerns Fusobacterium nucleatum. The data set can be described thus: Inhibition of Fusobacterium nucleatum ATCC 25586 AI-2 assessed as decrease in biofilm formation at 0.02 to 0.2 uM.
Data set [2] has as its system Fusobacterium nucleatum. Briefly: Inhibition of Fusobacterium nucleatum AI-2-mediated biofilm formation of Fusobacterium nucleatum ATCC 25586 assessed as biofilm biomass at 2 uM incubated for 48 hrs under anaerobic condition by confocal laser scanning microscopic method (reference value: 2.99 um'3/um'2).
Data set [3] deals with Fusobacterium nucleatum. The data set can be described thus: Inhibition of Fusobacterium nucleatum AI-2-mediated biofilm formation of Fusobacterium nucleatum ATCC 25586 assessed as biofilm average depth at 2 uM incubated for 48 hrs under anaerobic condition by confocal laser scanning microscopic method (reference value: 5.37 um).
The test system of data set [4] is Fusobacterium nucleatum. The data set can be described thus: Inhibition of Fusobacterium nucleatum AI-2-mediated biofilm formation of Porphyromonas gingivalis ATCC 33277 assessed as biofilm biomass at 2 uM incubated for 48 hrs under anaerobic condition by confocal laser scanning microscopic method (reference value: 3.73 um'3/um'2).
Data set [5] relates to Fusobacterium nucleatum. The data set can be described thus: Inhibition of Fusobacterium nucleatum AI-2-mediated biofilm formation of Porphyromonas gingivalis ATCC 33277 assessed as biofilm average depth at 2 uM incubated for 48 hrs under anaerobic condition by confocal laser scanning microscopic method (reference value: 4.87 um).
In data set [6] the test system is Fusobacterium nucleatum. Briefly: Inhibition of Fusobacterium nucleatum AI-2-mediated biofilm formation of Tannerella forsythia ATCC 43037 assessed as biofilm biomass at 2 uM incubated for 48 hrs under anaerobic condition by confocal laser scanning microscopic method (reference value: 4.05 um'3/um'2).
Data set [7] concerns Fusobacterium nucleatum. The data set can be described thus: Inhibition of Fusobacterium nucleatum AI-2-mediated biofilm formation of Tannerella forsythia ATCC 43037 assessed as biofilm average depth at 2 uM incubated for 48 hrs under anaerobic condition by confocal laser scanning microscopic method (reference value: 5.29 um).
In data set [8] the test system is Fusobacterium nucleatum. Briefly: Inhibition of Fusobacterium nucleatum AI-2-mediated biofilm formation of Fusobacterium nucleatum ATCC 25586 assessed as biofilm formation at 2 uM incubated for 48 hrs under anaerobic condition by crystal violet staining-based assay (reference value: 100%). Also noted: scale not given: the % may be the effect or the level left. In a few lines: (§1)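 Crystal-violet biofilm assay on glass slips in 24-well plates with 10% (v/v) F. nucleatum AI-2 and compound at 0.002–2 mM. Inocula were F. nucleatum 2 × 10^7, P. gingivalis 2 × 10^8 and T. forsythia 2 × 10^8 bacteria/mL, held 48 h anaerobically (10% H2, 10% CO2, 80% N2). Slips were washed three times with PBS, stained with 1% crystal violet for 10 min, destained with acetone–alcohol (20:80) and read at A595.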

Data set [9] relates to Fusobacterium nucleatum. Briefly: Inhibition of Fusobacterium nucleatum AI-2-mediated biofilm formation of Porphyromonas gingivalis ATCC 33277 assessed as biofilm formation at 2 uM incubated for 48 hrs under anaerobic condition by crystal violet staining-based assay (reference value: 100%). On the set-up: scale not given: the % may be the effect or the level left. In a few lines: as §1

Data set [10] has as its system Fusobacterium nucleatum. Briefly: Inhibition of Fusobacterium nucleatum AI-2-mediated biofilm formation of Tannerella forsythia ATCC 43037 assessed as biofilm formation at 2 uM incubated for 48 hrs under anaerobic condition by crystal violet staining-based assay (reference value: 100%). On the set-up: scale not given: the % may be the effect or the level left. The method in brief:
as §1

In data set [11] the test system is THP-1. Briefly: Effect on host cell immune response in human THP1 cells assessed as upregulation of IL-6 mRNA expression at 2 uM after 24 hrs by RT-PCR method. The data set is classed as ADME, cell-based. Conditions: thp-1, 24 h. In a few lines: (§2)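 THP-1 cells (1 × 10^6 cells/well) or HGFs (2 × 10^5 cells/well) in 6-well plates were incubated 24 h at 37 °C with or without compound, with LPS as comparator. Total RNA (1 µg) was reverse-transcribed, and IL-6 and IL-8 mRNA were quantified by SYBR Green real-time PCR (40 cycles of 95 °C for 15 s and 60 °C for 1 min). Runs were done three times in triplicate.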

In data set [12] the test system is THP-1. The data set can be described thus: Effect on host cell immune response in human THP1 cells assessed as upregulation of IL-8 mRNA expression at 2 uM after 24 hrs by RT-PCR method. Type of data set: ADME, cell-based. Conditions: thp-1, 24 h. The method in brief:
as §2

The nature of data set [13]: Effect on host cell immune response in human gingival fibroblasts assessed as upregulation of IL-8 mRNA expression at 2 uM after 24 hrs by RT-PCR method. Type of data set: ADME. In a few lines: as §2
In the next data set the test system is Vibrio harveyi. Briefly: Effect on Vibrio harveyi BB170 planktonic growth at 2 incubated for 9 hrs under aerobic condition by spectrophotometric method. Also noted: concentration or dose not given beside the values. Conditions: in vitro.
For data set [14], the system named is Fusobacterium nucleatum. The data set can be described thus: Inhibition of Fusobacterium nucleatum ATCC 25586 AI-2 assessed as decrease in biofilm formation at 0.2 to 2 uM.
In the next data set the test system is Porphyromonas gingivalis. The data set can be described thus: Inhibition of Porphyromonas gingivalis ATCC 33277 planktonic growth at […] incubated for 48 hrs under anaerobic condition by spectrophotometric method. Type of data set: organism-based. The method in brief: (§3)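 F. nucleatum, P. gingivalis or T. forsythia were grown planktonically for 48 h at 37 °C under anaerobic conditions with compound at 2 mM. Growth was monitored by absorbance at 600 nm.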

Data set [15] concerns Fusobacterium nucleatum. Briefly: Inhibition of Fusobacterium nucleatum ATCC 25586 planktonic growth at […] incubated for 48 hrs under anaerobic condition by spectrophotometric method. Type of data set: organism-based. The method in brief: as §3
Another data set concerns Tannerella forsythia. Briefly: Inhibition of Tannerella forsythia ATCC 43037 planktonic growth at […] incubated for 48 hrs under anaerobic condition by spectrophotometric method. Type of data set: organism-based. The method in brief:
as §3

Data set [16] has as its system THP-1. The data set can be described thus: Cytotoxicity against human THP1 cells assessed as effect on cell viability at 2 uM incubated for 24 hrs by CCK8 assay. Type of data set: cell-based. To be noted: thp-1, 24 h. In a few lines:
(§4)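 Cells in 96-well plates were exposed to compound for 24 h, with viability read by CCK-8 against a non-treated control. THP-1 (RPMI 1640, 10% FBS) was seeded at 1 × 10^5 cells/well and treated directly. HGFs (DMEM, 10% FBS) at 2 × 10^4 and HOK-16B (keratinocyte basal medium) at 5 × 10^4 cells/well were treated after reaching 85% confluence. Runs were done three times in triplicate.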

The nature of data set [17]: Cytotoxicity against human gingival fibroblasts assessed as effect on cell viability at 2 uM incubated for 24 hrs by CCK8 assay. The method in brief: as §4
In general terms: Formazan colour is commonly taken as a measure of viable cells.

Data set [18] is described as follows: Cytotoxicity against human HOK16B assessed as effect on cell viability at 2 uM incubated for 24 hrs by CCK8 assay. The method in brief:
as §4

A short description of data set [19]: Effect on host cell immune response in human gingival fibroblasts assessed as upregulation of IL-6 mRNA expression at 2 uM after 24 hrs by RT-PCR method. Type of data set: ADME. In a few lines: as §2

Turning to `CCCCCOc1cccc2c1C(=O)OC2=C(Br)Br`, in the data set with Fusobacterium nucleatum [1], the inhibition entry is “inactive”.
Consider `O=C1OC(=C(Br)Br)C2=C1CCC2`, for which, in the data set on Fusobacterium nucleatum [1], the inhibition result is “inactive”.
Still for that read-out and setting: with `CCCOc1cccc2c1C(=O)OC2=C(Br)Br` the entry was “inactive”; with `CCCCCOc1ccc2c(c1)C(=C(Br)Br)OC2=O`, “inactive”; with `CCCOc1ccc2c(c1)C(=C(Br)Br)OC2=O`, “inactive”.
As to `O=C1C=C(Br)/C(=C/Br)O1`, in the data set with Fusobacterium nucleatum [1], the inhibition result is “Active”. Besides, the Activity in the data set on Fusobacterium nucleatum [2] is 0.42 um3/um2; in the data set with Fusobacterium nucleatum [3], 2.02 µm; with Fusobacterium nucleatum [4], 0.3 um3/um2; in the data set on Fusobacterium nucleatum [5], 2.05 µm; with Fusobacterium nucleatum [6], 0.77 um3/um2; with Fusobacterium nucleatum [7], 2.18 µm. The Activity in the data set on Fusobacterium nucleatum [8] is 55.6%; in the data set on Fusobacterium nucleatum [9] it was 39.2%; in the data set with Fusobacterium nucleatum [10], 47.4%; in the data set with THP-1 [11], “Toxic”; with THP-1 [12], “Toxic”; in data set [13], “Toxic”. Besides, the Activity entry in the data set with Vibrio harveyi is given as “Toxic”.
As for `CCOc1cccc2c1C(=O)OC2=C(Br)Br`, the inhibition result with Fusobacterium nucleatum [1] is “inactive”.
For `CCOc1ccc2c(c1)C(=C(Br)Br)OC2=O`, in the data set with Fusobacterium nucleatum [1], the inhibition entry was “inactive”.
`O=C1OC(=C(Br)Br)c2ccccc21`: the inhibition entry in the data set with Fusobacterium nucleatum [14] was “Active”. For the same compound, the inhibition result with Fusobacterium nucleatum [1] is “inactive”.
`CCCCOc1cccc2c1C(=O)OC2=C(Br)Br`: the inhibition result in the data set with Fusobacterium nucleatum [1] is “inactive”.
`Cc1cccc2c1C(=O)OC2=C(Br)Br`: the inhibition entry in the data set on Fusobacterium nucleatum [1] was “Active”. Besides, the Activity in the data set on Fusobacterium nucleatum [2] was 0.32 um3/um2; with Fusobacterium nucleatum [3], 1.72 µm; with Fusobacterium nucleatum [4], 0.27 um3/um2; with Fusobacterium nucleatum [5] it was 1.97 µm; with Fusobacterium nucleatum [6], 0.88 um3/um2; in the data set on Fusobacterium nucleatum [7] it was 2.41 µm. Further, the Activity in the data set with Fusobacterium nucleatum [8] is 33.2%; in the data set with Fusobacterium nucleatum [9], 29.3%; in the data set with Fusobacterium nucleatum [10], 53.5%; in the data set on THP-1 [16] it was “Non-Toxic”; in [17], “Non-Toxic”; in data set [18] it was “Non-Toxic”. Further, the Activity result (with THP-1 [11]; with THP-1 [12]; in [19]; in data set [13]; in the data set on Vibrio harveyi) was “Non-Toxic” in each case. Moreover, the “growth inhibition (GI)” value in the data set on Porphyromonas gingivalis, in the data set on Fusobacterium nucleatum [15] and in the data set with Tannerella forsythia was “Non-Toxic” in each case.
`O=C1OC(=C(Br)Br)C2=C1CCCC2`: in the data set on Fusobacterium nucleatum [1], the inhibition result was “inactive”.
Regarding `O=C1OC(=C(Br)Br)C2CCCC12` (stereo unspecified), the inhibition entry in the data set with Fusobacterium nucleatum [14] and in the data set on Fusobacterium nucleatum [1] was “Active” throughout. Besides, the Activity in the data set with Fusobacterium nucleatum [2] was 0.39 um3/um2; in the data set with Fusobacterium nucleatum [3] it was 1.82 µm; with Fusobacterium nucleatum [4], 0.31 um3/um2; with Fusobacterium nucleatum [5], 2.05 µm; in the data set on Fusobacterium nucleatum [6] it was 0.93 um3/um2; in the data set on Fusobacterium nucleatum [7] it was 2.27 µm. The Activity in the data set with Fusobacterium nucleatum [8] is 38.8%; in the data set with Fusobacterium nucleatum [9], 48.4%; with Fusobacterium nucleatum [10], 57.8%; in the data set with THP-1 [16], “Non-Toxic”; in data set [17] it was “Non-Toxic”; in [18] it was “Non-Toxic”. Besides, the Activity result (in the data set on THP-1 [11]; with THP-1 [12]; in [19]; in data set [13]; in the data set with Vibrio harveyi) was “Non-Toxic” each time. In addition, the “growth inhibition (GI)” value in the data set with Porphyromonas gingivalis, in the data set with Fusobacterium nucleatum [15] and in the data set on Tannerella forsythia was “Non-Toxic” in each case.
`O=C1OC(=C(Br)Br)C2CCCCC12` (stereo unspecified): in the data set with Fusobacterium nucleatum [1], the inhibition entry is “inactive”.
With `Cc1ccc2c(c1)C(=C(Br)Br)OC2=O`, the inhibition result in the data set on Fusobacterium nucleatum [1] is “Active”. Moreover, the Activity was determined as 0.38 um3/um2 in the data set on Fusobacterium nucleatum [2]; 1.87 µm with Fusobacterium nucleatum [3]; 0.29 um3/um2 in the data set on Fusobacterium nucleatum [4]; 2.05 µm in the data set on Fusobacterium nucleatum [5]; 0.59 um3/um2 in the data set on Fusobacterium nucleatum [6]; 1.94 µm with Fusobacterium nucleatum [7]. The Activity is 32.1% with Fusobacterium nucleatum [8]; 34.7% with Fusobacterium nucleatum [9]; 33.5% with Fusobacterium nucleatum [10]; “Non-Toxic” in the data set on THP-1 [16]; “Non-Toxic” in data set [17]; “Non-Toxic” in data set [18]. Besides, the Activity entry (in the data set on THP-1 [11]; in the data set with THP-1 [12]; in data set [19]; in [13]; in the data set with Vibrio harveyi) was “Non-Toxic” throughout. Moreover, the “growth inhibition (GI)” value with Porphyromonas gingivalis, in the data set on Fusobacterium nucleatum [15] and in the data set on Tannerella forsythia was “Non-Toxic” each time.
Consider `CCCCOc1ccc2c(c1)C(=C(Br)Br)OC2=O`, for which the inhibition entry in the data set with Fusobacterium nucleatum [1] is “inactive”.
